Screening results deposited in PubChem BioAssay by Broad Institute.
INS-1E rescue = protection of INS-1E cells from cytokine death, primary screen, ATP luminescence, single point | INS-1E cytokine-induced death, 48 h; normalised: neutral wells 0, positive control 100 | protection from cytokine-induced ATP loss, % at 10 µM | hit rate 0.1% among 20,000 | AID 488910, 2010;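 active = mean replicate protection from cytokine-induced ATP loss at least 50% and at least 75% of replicates each reaching 50%; inconclusive = meets only one of the two criteria, mean or replicate share; inactive = fails both the mean and replicate share criteria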
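Assay system: INS-1E rat insulinoma cells. Amount: 8000 cells per well. Medium: phenol-red-free RPMI with 5% fetal bovine serum. Reagent: IL-1β, TNF-α and IFN-γ cytokine mix. Doses: one compound concentration, pin transfer. Schedule: 48 h co-treatment, 10 min post-lysis read. Detection: CellTiter-Glo luminescence measuring cellular ATP.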
T cruzi HTS = inhibitors of intracellular Trypanosoma cruzi, primary screen, cell-based, plate reader, single point, set 2; intracellular Trypanosoma cruzi in host cells; activity score (inhibition), % at 5.01 µM; hit rate 4.9% among 22,000; AID 651903, 2012; in the data active = activity score above about 55%; inconclusive = no clear call, values can overlap the other calls;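 also: parasites and compound incubated about four days before reading; 0% = median of neutral control wells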
A1 apoptosis 2 = A1 inhibitors via caspase activation, primary screen, cell-based, luminescence, HTS, two replicates | MEF A1-2A-BIM cells, caspase-Glo luminescence, 3 h; percent of clofoctol response, DMSO zero | 24,000 tested, under 10 active | caspase activation, % (concentration not given with the values) | AID 2465, 2010; in the data active = caspase activation above about 5.9%; inconclusive = no clear call, values can overlap the other calls; inactive = below about 2.2%
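Material: A1-2A-BIM-expressing MEF cells. Buffer or medium: RPMI-1640 plus 10% FBS. Incubation: cells settled overnight, compound exposure 3 h at 37 °C, 5% CO2. Signal: Caspase-Glo 3/7 luminescence, 1 h at room temperature.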
An asterisk follows results filed as active; ? = inconclusive; nt = no result given. Many of the other results were omitted from the sample, so hits are more common in it than they were.

SMILES | INS-1E rescue | T cruzi HTS | A1 apoptosis 2
CC(C)NC(=O)Nc1cccc2c1O[C@H](CN(C)Cc1ccc(Oc3ccccc3)cc1)[C@H](C)CN([C@@H](C)CO)C2=O | -22.3 | -0.6 | -0.1
O=C(NO)c1cccc(C(=O)N/N=C/c2ccc(-n3ccnc3)cc2)c1 | 9.6 | -21.1 | 0.6
O=C(CCCCCCC(=O)N/N=C/C1=CCCCC1)NO | nt | nt | -0.3
C[C@@H]1CN([C@H](C)CO)C(=O)Cc2cc(NS(=O)(=O)c3ccc(Cl)cc3)ccc2O[C@@H]1CN(C)S(=O)(=O)c1ccc(F)cc1 | 3.0 | 66.9* | nt
C[C@@H]1CN([C@H](C)CO)C(=O)Cc2cc(NS(=O)(=O)c3ccc(Cl)cc3)ccc2O[C@@H]1CN(C)Cc1ccc(Cl)c(Cl)c1 | -64.7 | 67.5* | nt
CNC[C@H]1OCCCC[C@@H](C)Oc2ccc(NC(=O)Nc3ccccc3)cc2C(=O)N([C@H](C)CO)C[C@H]1C | nt | nt | -0.4
COc1ccc(S(=O)(=O)Nc2ccc3c(c2)CC(=O)N([C@H](C)CO)C[C@@H](C)[C@@H](CN(C)Cc2ccccc2)O3)cc1 | -6.2 | 62.8* | -0.4
C[C@H]1CN([C@@H](C)CO)C(=O)c2cc(NC(=O)Nc3cccc4ccccc34)ccc2O[C@@H]1CN(C)Cc1ccc(Oc2ccccc2)cc1 | -25.5 | 81.1* | 0.1
COc1ccc(S(=O)(=O)Nc2ccc3c(c2)C(=O)N([C@H](C)CO)C[C@H](C)[C@H](CN(C)Cc2ccc(C(=O)Nc4ccccc4N)cc2)OCCCC[C@@H](C)O3)cc1 | -0.8 | 46.2 | -1.4
C[C@@H]1CCCCO[C@@H](CN(C)Cc2ccc(Cl)c(Cl)c2)[C@@H](C)CN([C@@H](C)CO)C(=O)c2cc(NS(=O)(=O)c3ccc(F)cc3)ccc2O1 | nt | nt | 0.1
COc1ccc(S(=O)(=O)Nc2ccc3c(c2)C(=O)N([C@@H](C)CO)C[C@H](C)[C@H](CN(C)C(=O)NC(C)C)O3)cc1 | nt | nt | -0.4
O=C(N/N=C\c1ccc2ccccc2c1O)c1ccccc1O | -129.8 | 62.0* | nt
Cc1ccc(S(=O)(=O)Nc2ccc3c(c2)C(=O)N([C@H](C)CO)C[C@@H](C)[C@@H](CN(C)Cc2ccc(C(F)(F)F)cc2)O3)cc1 | -27.0 | 59.6* | nt
C[C@@H]1CN([C@@H](C)CO)C(=O)c2cc(NS(=O)(=O)c3ccc(F)cc3)ccc2O[C@@H]1CN(C)Cc1ccc(C(F)(F)F)cc1 | -31.5 | ? | -1.5
Cc1ccc(S(=O)(=O)N(C)C[C@H]2Oc3c(NC(=O)C4CCOCC4)cccc3C(=O)N([C@@H](C)CO)C[C@H]2C)cc1 | 7.7 | -27.5 | -0.5
COc1ccc(S(=O)(=O)Nc2ccc3c(c2)CC(=O)N([C@H](C)CO)C[C@H](C)[C@@H](CN(C)Cc2ccc(Cl)c(Cl)c2)O3)cc1 | nt | nt | -0.9
C[C@H]1CN([C@@H](C)CO)C(=O)Cc2cc(NS(=O)(=O)c3ccc(F)cc3)ccc2O[C@@H]1CN(C)Cc1ccc(Cl)c(Cl)c1 | -23.8 | ? | nt
Cc1noc(C)c1S(=O)(=O)N(C)C[C@@H]1Oc2ccc(NC(=O)CCCCCC(=O)Nc3ccccc3N)cc2CC(=O)N([C@@H](C)CO)C[C@@H]1C | 1.5 | -6.9 | nt
C[C@@H]1CN([C@H](C)CO)C(=O)c2cccc(NC(=O)Nc3ccc4c(c3)OCO4)c2O[C@H]1CN(C)Cc1ccc(C(=O)Nc2ccccc2N)cc1 | 9.9 | 77.0* | nt
COC(=O)[C@H](Cc1ccccc1)N1C(=O)O[C@H](Cc2ccccc2)[C@@H]1/C=C/C1CC1 | nt | nt | -0.1
C[C@@H]1CN([C@H](C)CO)C(=O)c2cccc(NS(=O)(=O)c3ccc(F)cc3)c2O[C@@H]1CN(C)C(=O)NC1CCCCC1 | 9.0 | 16.1 | 0.3
COc1ccc(CN(C)C[C@@H]2Oc3ccc(NS(=O)(=O)c4ccccc4)cc3CC(=O)N([C@@H](C)CO)C[C@@H]2C)cc1 | 3.8 | 17.4 | nt
O=C(N/N=C/c1cc(Br)cc(Br)c1O)c1ccccc1O | -125.3 | 83.1* | -6.9
COc1ccc(CN(C)C[C@H]2OCCCC[C@@H](C)Oc3ccc(NS(=O)(=O)c4c(C)noc4C)cc3C(=O)N([C@@H](C)CO)C[C@H]2C)cc1 | nt | nt | 2.3
C[C@H](CO)N1C[C@H](C)[C@@H](CN(C)Cc2ccc(C(=O)Nc3ccccc3N)cc2)Oc2c(NS(=O)(=O)c3ccc(Cl)cc3)cccc2C1=O | -14.8 | 49.3 | nt
SMILES | INS-1E rescue | T cruzi HTS | A1 apoptosis 2
C[C@@H]1CN([C@H](C)CO)C(=O)Cc2cc(NC(=O)NC3CCCCC3)ccc2O[C@H]1CN(C)Cc1ccc(Oc2ccccc2)cc1 | -29.4 | 64.5* | 0.6
CC1=C(C/C=N/NC(=O)CCCCCC(=O)NO)C(C)(C)CCC1 | nt | nt | 0.8
COc1ccc(S(=O)(=O)Nc2ccc3c(c2)CC(=O)N([C@H](C)CO)C[C@@H](C)[C@H](CN(C)Cc2ccc4c(c2)OCO4)O3)cc1 | 2.5 | 65.6* | nt
COc1ccc(S(=O)(=O)Nc2ccc3c(c2)CC(=O)N([C@@H](C)CO)C[C@@H](C)[C@@H](CN(C)Cc2ccc(Cl)c(Cl)c2)O3)cc1 | -39.4 | 63.2* | nt
O=C(O)CCCCCC(=O)N/N=C/c1c(O)ccc2ccccc12 | 11.2 | -9.1 | -0.7
C[C@@H]1CCCCO[C@@H](CN(C)Cc2ccncc2)[C@H](C)CN([C@@H](C)CO)C(=O)c2cc(NC(=O)Nc3ccc(F)cc3)ccc2O1 | nt | nt | 0.9
Cc1ccc(S(=O)(=O)Nc2cccc3c2O[C@@H](CN(C)Cc2ccc(C(=O)Nc4ccccc4N)cc2)[C@@H](C)CN([C@H](C)CO)C3=O)cc1 | 4.6 | 57.2* | -0.1
COc1ccc(S(=O)(=O)Nc2ccc3c(c2)CC(=O)N([C@H](C)CO)C[C@@H](C)[C@@H](CN(C)Cc2ccc(-c4ccccc4)cc2)O3)cc1 | -16.2 | 72.3* | 0.7
C[C@H](CO)N1C[C@H](C)[C@@H](CN(C)CC2CCCCC2)Oc2c(NC(=O)CCCCCC(=O)Nc3ccccc3N)cccc2C1=O | nt | nt | 0.4
C[C@@H]1CN([C@@H](C)CO)C(=O)Cc2cc(NS(=O)(=O)c3ccc(Cl)cc3)ccc2O[C@H]1CN(C)Cc1ccc(Cl)c(Cl)c1 | nt | nt | -1.5
C[C@H](CO)N1C[C@H](C)[C@@H](CN(C)Cc2ccc(C(=O)O)cc2)Oc2c(NC(=O)c3ccncc3)cccc2C1=O | 1.0 | -18.4 | 0.9
Cc1ccc(S(=O)(=O)Nc2cccc3c2O[C@H](CN(C)Cc2ccc4c(c2)OCO4)[C@H](C)CN([C@H](C)CO)C3=O)cc1 | -3.1 | 46.3 | -0.1
